This is an account of results in ChEMBL document CHEMBL1139789, “Synthesis of neuroprotective cyclopentenone prostaglandin analogs: suppression of manganese-induced apoptosis of PC12 cells” (Bioorg Med Chem Lett, 2007).

Series [1] has as its system PC-12. Description: Inhibition of manganese ion-induced apoptosis in PC12 cells assessesed as suppression of DNA fragmentation at 10 uM. Particulars: Rattus norvegicus. It is filed as functional. The method in brief: (§1)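 PC12 cells (2·10⁷) preincubated with test agent at 10 and 20 μM for 30 min at 37 °C in DMEM plus 5% FBS. MnCl₂ then added to 0.25 mM and incubation continued 20 h at 37 °C. Soluble DNA extracted, run on agarose gels, laddering visualized on UV transilluminator.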

Series [2] relates to PC-12. Kind of series: Toxicity in PC12 cells assessed by measuring DNA fragmentation upto 20 uM. It is filed as cell-based, Homo sapiens. The method in brief: (§2)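 PC12 cells (2·10⁷) exposed to agent at 10 and 20 μM in DMEM with 5% FBS at 37 °C, 30 min preincubation, then 20 h further incubation with no MnCl₂ added. Apoptosis judged by DNA laddering: soluble DNA extracted, agarose gel electrophoresis, UV transilluminator visualization.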

The subject of series [3] is PC-12. Kind of series: Inhibition of manganese ion-induced apoptosis in PC12 cells assessesed as suppression of DNA fragmentation upto 20 uM. It is filed as functional, cell-based. The method in brief:
as §1

In series [4] the test system is PC-12. Description: Toxicity in PC12 cells assessed by measuring DNA fragmentation at 10 uM. It is filed as cell-based, Homo sapiens. Particulars: pc-12, 10 µM. The gist of the method:
as §2

Activity calls are given as the source filed them. No cut-off for these calls is given here.

Broadly, the inhibition is the percentage by which the read-out fell short of the control. A low value points to a response near the control. Compound `CCCCCCC/C=C1/C(=O)C=C[C@@H]1CCCCCCC(=O)OC` returned an inhibition at 10 µM in series [1] of 50%. In addition, the Activity result in series [2] is listed as “Non-toxic”. In series [1], `COC(=O)CCCCCC[C@H]1C=CC(=O)/C1=C/CCCCOc1ccc(Br)cc1` came in with an inhibition at 10 µM of less than 50%. Besides, the Activity entry in series [2] is “Non-toxic”. With `COC(=O)CCCCCC[C@@H]1C(=O)C=C[C@H]1CCCCCCc1ccc(C)cc1`, in series [3], the result was inactive. In series [2], the Activity entry is on record as “Non-toxic”.

As for `CCCCC/C=C/C=C1/C(=O)C=CC1C/C=C\CCCC(=O)O` (stereo unspecified), the result in series [3] was inactive. In series [4], the Activity result is “Toxic”.

`CCCCCCCC[C@@H]1C=CC(=O)/C1=C/CCCCCC(=O)OC`: the inhibition at 10 µM in series [1] was 50%. For `COC(=O)CCCCC/C=C1\CC=CC1=O`, the result in series [3] was inactive. For the same compound, the Activity entry in series [2] is reported as “Non-toxic”. As to `COC(=O)CCCCCC[C@H]1C=CC(=O)/C1=C/CCCCCc1ccc(C)cc1`, in series [1], testing at 10 µM gave an inhibition of 50%. Besides, in series [2], the Activity entry was “Non-toxic”. With `CCCCC[C@H](O)/C=C/[C@H]1C=CC(=O)/C1=C/CCCCCC(=O)OC`, in series [3], the result was inactive. In addition, the Activity result in series [4] is listed as “Toxic”. For the compound `COC(=O)CCCCC/C=C1/C(=O)C=C[C@H]1CCCCCCc1ccc(C)cc1`, the inhibition at 10 µM in series [1] worked out at 50%. Further, in series [4], the Activity entry was “Toxic”.

Turning to `COC(=O)CCCCCC[C@@H]1C=CC(=O)/C1=C/CCCCOc1ccc(Br)cc1`, the outcome in series [3] was inactive. Further, the Activity entry in series [4] is recorded as “Toxic”. Consider `COC(=O)CCCCC/C=C1/C(=O)CC[C@H]1CCCCCCc1ccc(C)cc1`, for which the outcome in series [3] was inactive. Besides, in series [2], the Activity result is on record as “Non-toxic”.
